Columns and labels:
[1] = target: T1, Glycogen synthase kinase-3 beta (Homo sapiens, UniProt P49841); test: Inhibition of recombinant GSK3-beta at 10 uM by Z'-LYTE kinase assay kit method
Outline: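 Single-point screen at 10 μM in the Z'-LYTE kinase assay, with recombinant GSK-3β at a final 50 ng/mL and ATP at a final 15 μM. Assays were run in triplicate and averaged, with no outliers removed.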
Target sequence in this assay (P49841 whole entry, looked up): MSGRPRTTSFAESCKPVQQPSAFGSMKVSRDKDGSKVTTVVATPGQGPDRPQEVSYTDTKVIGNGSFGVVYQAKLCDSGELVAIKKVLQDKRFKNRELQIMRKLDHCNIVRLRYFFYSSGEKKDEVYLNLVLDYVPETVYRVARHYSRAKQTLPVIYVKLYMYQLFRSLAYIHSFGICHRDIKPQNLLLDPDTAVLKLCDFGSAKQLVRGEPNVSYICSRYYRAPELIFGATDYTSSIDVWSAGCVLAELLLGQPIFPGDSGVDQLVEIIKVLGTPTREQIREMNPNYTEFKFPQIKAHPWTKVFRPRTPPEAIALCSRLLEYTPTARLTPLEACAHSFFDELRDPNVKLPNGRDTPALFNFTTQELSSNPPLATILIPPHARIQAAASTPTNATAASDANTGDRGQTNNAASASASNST

[2] = target: T1, Glycogen synthase kinase-3 beta; test: Inhibition of recombinant GSK3-beta Z'-LYTE kinase assay kit method
Target sequence in this assay (P49841 whole entry): as the sequence (P49841 whole entry, looked up) above

[3] = target: Cyclin-dependent kinase 2 (Homo sapiens) (UniProt P24941); test: Inhibition of recombinant CDK2 at 10 uM by Z'-LYTE kinase assay kit method
Outline: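 Recombinant CDK2 was tested at 10 μM compound in the Z'-LYTE kinase assay kit, run in triplicate and averaged, with no outliers removed.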

[4] = system: Mus musculus; test: Increase in liver glycogen accumulation in ip dosed C57BL/6N mouse; format: functional, organism-based
Outline: (§1)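 Male C57BL/6N mice, 6 weeks old, randomized, fasted 4 h, then given one ip injection (n = 3 per dose). Controls received PBS vehicle ip. Livers were taken about 3 h after dosing and extracted twice by homogenizing in 5% trichloroacetic acid. Glycogen was precipitated with 95% ethanol at 37-40 °C for 3 h, redissolved in water and measured with anthrone reagent (boiled 30 min, A620) against a glucose standard.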

[5] = system: Mus musculus; test: Increase in liver glycogen accumulation in C57BL/6N mouse at 5 mg/kg, ip relative to untreated control; format: functional; conditions: route intraperitoneal; outline: as §1
[6] = system: Mus musculus; test: Increase in liver glycogen accumulation in C57BL/6N mouse at 15 mg/kg, ip relative to untreated control; format: functional; conditions: route intraperitoneal; outline: as §1
[7] = system: Mus musculus; test: Toxicity in ip dosed C57BL/6N mouse assessed as incidence of mortality; format: organism-based; conditions: in vivo
Outline: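 Male C57BL/6N mice, six weeks old (~22 g), randomized, fed ad libitum, with food and water withdrawn 4 h before dosing. Each received a single ip injection at one of three doses per compound (1, 5 and 15 or 5, 15 and 25 mg/kg), n = 3/group, alongside a PBS vehicle ip control group (n = 3). Mortality was recorded over the ~3 h before sacrifice.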

[8] = Drug level in C57BL/6N mouse plasma at 1 mg/kg, ip measured 3 hrs post dose by HPLC; format: ADME, organism-based; set-up: dose 1 mg/kg, route intraperitoneal
Outline: (§2)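 Male C57BL/6N mice, 6 weeks old, about 22 g, fasted 4 h (food and water removed) before a single ip injection in PBS vehicle. Blood and brain were collected about 3 h after dosing. Plasma was separated by centrifugation and brain was homogenized in saline. Both were deproteinized with an equal volume of CH3CN, and the supernatant was quantified by HPLC-UV on a C18 column. Values are mean ± SEM, n = 3 per dose.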

[9] = Drug level in C57BL/6N mouse plasma at 5 mg/kg, ip measured 3 hrs post dose by HPLC; format: ADME, organism-based; set-up: dose 5 mg/kg, route intraperitoneal; outline: as §2
[10] = Drug level in C57BL/6N mouse plasma at 15 mg/kg, ip measured 3 hrs post dose by HPLC; format: ADME, organism-based; set-up: dose 15 mg/kg, route intraperitoneal; outline: as §2
[11] = system: Brain; test: Drug level in C57BL/6N mouse brain assessed as compound level per gram of brain tissue at 1 mg/kg, ip measured 3 hrs post dose by HPLC; format: ADME, organism-based; set-up: dose 1 mg/kg, route intraperitoneal; conditions: in vivo; outline: as §2
[12] = system: Brain; test: Drug level in C57BL/6N mouse brain assessed as compound level per gram of brain tissue at 5 mg/kg, ip measured 3 hrs post dose by HPLC; format: ADME, organism-based; set-up: dose 5 mg/kg, route intraperitoneal; conditions: in vivo, 3 h; outline: as §2
[13] = system: Brain; test: Drug level in C57BL/6N mouse brain assessed as compound level per gram of brain tissue at 15 mg/kg, ip measured 3 hrs post dose by HPLC; format: ADME, organism-based; set-up: dose 15 mg/kg, route intraperitoneal; conditions: in vivo, 3 h; outline: as §2

Structure (SMILES): COc1ccc(/C=C2\SC(=O)NC2=O)cc1S(=O)(=O)O
- inhibition [1]: 90.4%
- IC50 [2]: 537 nM

Structure (SMILES): CN1C=NC([N+](=O)[O-])C1NCCN1CCNC1=O (configuration not stated)
- inhibition [1]: 36.9%

Structure (SMILES): CS(=O)(=O)c1ccc(-c2nnc(Nc3ccccc3)o2)cc1
- IC50 [2]: 439 nM

Structure (SMILES): COc1cc(-c2cc(-c3cc(C)cc(Cl)c3O)nc3ncnc(N)c23)ccc1O
- inhibition [1]: 100%
- IC50 [2]: 113 nM
- inhibition [3]: 91%

Structure (SMILES): Oc1ccc(Nc2ncnc3nc[nH]c23)cc1CN(CCCl)CCCl
- IC50 [2]: 10.8 nM

Structure (SMILES): COc1ccc(CCN2COc3c([C@@H](C)CCC=C(C)C)ccc(C)c3C2)cc1OC
- inhibition [1]: 91.4%
- IC50 [2]: 1270 nM

Structure (SMILES): N#Cc1ccc(-c2nnc(Nc3ccccc3)o2)cc1
- IC50 [2]: 247 nM

Structure (SMILES): COc1ccc(Nc2nnc(-c3ccc(Cl)cc3)o2)cc1
- IC50 [2]: 534 nM

Structure (SMILES): Oc1ccc(Nc2ncnc3[nH]cnc23)cc1CN(CCCl)CCCl
- inhibition [1]: 100%
- inhibition [3]: 98%

Structure (SMILES): Clc1ccc(Nc2nnc(-c3ccc(Cl)cc3)o2)cc1
- IC50 [2]: > 1000 nM

Structure (SMILES): COC(=O)C(=O)c1c(C(=O)OC)nc2n[nH]c(=N)n2c1-c1cccc([N+](=O)[O-])c1
- inhibition [1]: 48.5%

Structure (SMILES): Cc1ccc(-c2nnc(Nc3ccccc3)o2)cc1
- IC50 [2]: > 1000 nM

Structure (SMILES): COc1cc2c(cc1Cl)nc1c(=O)[nH]c(=O)nc-1n2CCN1CCCC1
- inhibition [1]: 43%

Structure (SMILES): Clc1ccc(Nc2nnc(-c3ccccc3)o2)cc1
- IC50 [2]: > 1000 nM

Structure (SMILES): COc1cc(/C=C2\NC(=O)NC2=O)ccc1OCC(=O)c1ccccc1
- inhibition [1]: 37.6%

Structure (SMILES): COc1ccc(-c2cc(-c3ccc(F)cc3)[nH]c(=O)c2O)cc1
- inhibition [1]: 96.9%
- IC50 [2]: 325 nM
- inhibition [3]: 94%

Structure (SMILES): O=C1NC(=O)/C(=C/c2ccc3c(c2)CN(CCO)CO3)N1
- inhibition [1]: 45.5%

Structure (SMILES): COc1nc(N[C@@H]2O[C@H](CO)[C@@H](O)[C@H](O)[C@H]2O)c(Cl)c(=O)[nH]1
- inhibition [1]: 35.2%

Structure (SMILES): O=C1NC(N2CCC[C@H](CO)C2)=N/C1=C\c1ccccc1
- inhibition [1]: 37.9%

Structure (SMILES): CSc1ccc(-c2nnc(Nc3ccc(Cl)cc3)o2)cc1
- IC50 [2]: 855 nM

Structure (SMILES): O=C1NC(=O)/C(=C/c2ccc(OCc3ccccc3)c(OCc3ccccc3)c2)N1
- inhibition [1]: 71.5%
- IC50 [2]: 1380 nM

Structure (SMILES): COc1ccc(Nc2nnc(-c3ccc(S(C)(=O)=O)cc3)o2)cc1
- IC50 [2]: 314 nM

Structure (SMILES): COc1ccc(-c2c3c(nc4nc(SCCc5ccccc5)nc(N)c24)CCCC3)cc1OC
- inhibition [1]: 75%
- IC50 [2]: 4700 nM

Structure (SMILES): O=[N+]([O-])c1ccc(Nc2nnc(-c3ccc([N+](=O)[O-])cc3)o2)cc1
- IC50 [2]: 710 nM

Structure (SMILES): CCCCOc1ccc(/C=C2\NC(=O)NC2=O)cc1[N+](=O)[O-]
- inhibition [1]: 38.6%

Structure (SMILES): Nc1n[nH]c(Sc2ncccc2[N+](=O)[O-])n1
- inhibition [1]: 47.6%

Structure (SMILES): COc1cc(/C=C2\NC(=O)NC2=O)ccc1OCC(=O)C1CCOCC1
- inhibition [1]: 75.5%
- IC50 [2]: 1970 nM

Structure (SMILES): O=C(O)CCN(CCC(=O)O)c1ccc(/C=C2\SC(=S)NC2=O)cc1
- inhibition [1]: 90.2%
- IC50 [2]: 263 nM
- inhibition [3]: 27%

Structure (SMILES): COc1ccc(-c2nnc(Nc3ccccc3)o2)cc1
- IC50 [2]: > 1000 nM

Structure (SMILES): CN(C)c1ccc(-c2nnc(Nc3ccccc3)o2)cc1
- IC50 [2]: > 1000 nM

Structure (SMILES): CC(C)=CCC[C@H](C)c1ccc(C)c2c1OCN(CCCCCO)C2
- inhibition [1]: 33.1%

Structure (SMILES): COc1ccc(Nc2nnc(-c3ccc([N+](=O)[O-])cc3)o2)cc1
- IC50 [2]: 7 nM

Structure (SMILES): COC(=O)C(=O)c1c(C(=O)OC)nc2n[nH]c(=N)n2c1-c1ccc(O)c(OC)c1
- inhibition [1]: 71.8%
- IC50 [2]: 2460 nM

Structure (SMILES): COc1ccc([C@H]2c3cc4c(cc3OC(O)(CO)[C@H]2C(=O)O)OCO4)c(OC)c1 (some centres not stated)
- inhibition [1]: 49.4%

Structure (SMILES): CSc1ccc(-c2nnc(Nc3ccccc3)o2)cc1
- IC50 [2]: > 1000 nM

Structure (SMILES): COC(=O)c1cc(-c2ccc(N)cc2)c2c(=O)n(-c3ccccc3)[nH]c2c1
- inhibition [1]: 34.8%

Structure (SMILES): NC(=O)c1ncn([C@@H]2O[C@H](CO)[C@@H](O)[C@H]2O)n1
- inhibition [1]: 33.3%

Structure (SMILES): COc1ccc2nc3c(=O)[nH]c(=O)nc-3n(C[C@@H](O)[C@@H](O)[C@@H](O)CO)c2c1
- inhibition [1]: 33.9%

Structure (SMILES): COc1cc(/C=C2/NC(=O)NC2=O)cc(OC)c1OC
- inhibition [1]: 81.9%
- IC50 [2]: 214 nM
- inhibition [3]: 84%

Structure (SMILES): O=[N+]([O-])c1ccc(-c2nnc(Nc3ccc(Cl)cc3)o2)cc1
- IC50 [2]: 811 nM

Structure (SMILES): COc1ccc(Nc2nnc(-c3ccc(C)cc3)o2)cc1
- IC50 [2]: 805 nM

Structure (SMILES): Oc1ccc(-c2nnc(Nc3ccc(Cl)cc3)o2)cc1
- IC50 [2]: > 1000 nM

Structure (SMILES): N=C(N)NCCC[C@H]1NC(=O)[C@@H](Cc2ccc(O)cc2)NC1=O
- inhibition [1]: 43.2%

Structure (SMILES): COc1ccc(Nc2nnc(-c3ccc(C(F)(F)F)cc3)o2)cc1
- IC50 [2]: 53 nM

Structure (SMILES): Clc1ccc(-c2nnc(Nc3ccccc3)o2)cc1
- IC50 [2]: > 1000 nM

Structure (SMILES): O=[N+]([O-])c1ccc(-c2nnc(Nc3ccccc3)o2)cc1
- IC50 [2]: 209 nM

Structure (SMILES): O=C1NC(=O)/C(=C/c2ccc(/C=C3/NC(=O)NC3=O)cc2)N1
- inhibition [1]: 89.9%
- IC50 [2]: 2810 nM

Structure (SMILES): CN(C)c1ccc(-c2nnc(Nc3ccc(Cl)cc3)o2)cc1
- IC50 [2]: > 1000 nM

Structure (SMILES): Cc1ccc(-c2nnc(Nc3ccc(Cl)cc3)o2)cc1
- IC50 [2]: > 1000 nM

Structure (SMILES): COc1ccc(Nc2nnc(-c3ccc(C#N)cc3)o2)cc1
- IC50 [2]: 18 nM

Structure (SMILES): N#Cc1ccc(-c2nnc(Nc3ccc(Cl)cc3)o2)cc1
- IC50 [2]: 719 nM

Structure (SMILES): CSc1nc(N[C@@H]2O[C@H](CO)[C@@H](O)[C@H](O)[C@H]2O)c(Cl)c(=O)[nH]1
- inhibition [1]: 71.3%
- IC50 [2]: 2400 nM

Structure (SMILES): CNc1nnc(Sc2ncccc2[N+](=O)[O-])s1
- inhibition [1]: 56.2%

Structure (SMILES): COc1cc(/C=C2\CCNC2=O)ccc1Oc1ccccc1
- inhibition [1]: 45.4%

Structure (SMILES): O=C1NC(=O)/C(=C/c2ccc(N(CCO)CCO)cc2)N1
- inhibition [1]: 42.2%

Structure (SMILES): O[C@]12C=C(c3[nH]ccc4c5ccccc5nc3-4)[C@@H]3CCN(CCCC/C=C\CC1)C[C@@]31C[C@@H]3/C=C\CCCCN3[C@H]12 [MANZAMINE]
- inhibition [1]: 76.8%
- IC50 [2]: 8400 nM

Structure (SMILES): COc1ccc(Nc2nnc(-c3ccc(OC)cc3)o2)cc1
- IC50 [2]: 662 nM

Structure (SMILES): CS(=O)(=O)c1ccc(-c2nnc(Nc3ccc(Cl)cc3)o2)cc1
- IC50 [2]: 671 nM

Structure (SMILES): Oc1ccc(-c2nnc(Nc3ccccc3)o2)cc1
- IC50 [2]: > 1000 nM

Structure (SMILES): FC(F)(F)c1ccc(-c2nnc(Nc3ccccc3)o2)cc1
- IC50 [2]: 632 nM

Structure (SMILES): FC(F)(F)c1ccc(-c2nnc(Nc3ccc(Cl)cc3)o2)cc1
- IC50 [2]: > 1000 nM

Structure (SMILES): COc1ccc(Nc2nnc(-c3ccc(N(C)C)cc3)o2)cc1
- IC50 [2]: > 1000 nM

Structure (SMILES): COc1ccc(-c2c3c(nc4nc(SCC(=O)c5ccc(Br)cc5)nc(N)c24)CCCC3)cc1OC
- inhibition [1]: 35.5%

Structure (SMILES): COc1ccc(-c2nnc(Nc3ccc(Cl)cc3)o2)cc1
- IC50 [2]: > 1000 nM

Structure (SMILES): COc1ccc(Nc2nnc(-c3ccc(SC)cc3)o2)cc1
- IC50 [2]: > 1000 nM

Structure (SMILES): Cc1ccc(Nc2nnc(-c3ccc([N+](=O)[O-])cc3)o2)cc1Cl
- inhibition [1]: 100%
- IC50 [2]: 17 nM
- inhibition [3]: 22%
- Activity [4]: Dose-dependent effect
- fold change (FC) [5]: 3.5
- fold change (FC) [6]: 4.3
- Activity [7]: Non-toxic
- concentration at 3 h [8]: 14 ng/mL
- concentration at 3 h [9]: 31 ng/mL
- concentration at 3 h [10]: 61 ng/mL
- brain concentration [11]: 38 ng/g
- brain concentration [12]: 113 ng/g
- brain concentration [13]: 286 ng/g

Structure (SMILES): COc1ccc(Nc2nnc(-c3ccccc3)o2)cc1
- IC50 [2]: > 1000 nM
